Assay results: publication PMC3163154 (Molecular pharmaceutics, 2011)

Key:
LNCaP cells [1] = assay: Cytotoxicity assay; assay type: cell-based; conditions: read-out: IC50 in LNCaP cells; LNCaP (PTEN-null), 72 hours, MTT assay
DU145 cells = assay: Cytotoxicity assay; assay type: cell-based; conditions: read-out: IC50 in DU145 cells; DU145 (PTEN-wild), 72 hours, MTT assay
In short: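 DU145 cells were seeded at 3×10³ cells/well, a lower density than LNCaP owing to fast growth. After 24 h, test compound was added and cells were incubated 72 h at 37°C. Relative cell number was measured by MTT. IC50 was obtained by fitting a concentration-response curve.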

PI3Kβ = conditions: selectivity; cited from earlier work
LNCaP cells [2] = assay: Androgen induced proliferation assay; assay type: cell-based; conditions: R1881-containing serum-free medium, 3 days, compared with TGX-221
In short: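 LNCaP cells were seeded 12 h before assay. Medium was switched to serum-free medium containing 1 nM R1881 (synthetic androgen), then test compound was added. After 72 h incubation, proliferation was read by Alamar Blue assay. Mean ± SD, n=3.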

[3] = test system: androgen response element (ARE-LUC) reporter in LNCaP cells; assay: Androgen induced gene expression assay; assay type: cell-based; conditions: R1881 1.0 nM, 24 hours, compared with TGX-221
In short: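 LNCaP cells in 6-well plates were transfected the next day with 1.0 μg ARE-LUC plasmid using Lipofectamine. After 24 h, medium was changed to RPMI-1640 with 2% FBS and 1.0 nM R1881, test compound was added, and cells were incubated 24 h. Cells were PBS-washed and lysed, and luciferase activity was normalised to BCA total protein. Mean ± SD, n=3.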

LNCaP cells [4] = assay: Cellular uptake study; assay type: cell-based; conditions: 0.5 μM, 1 hour incubation
LNCaP cells [5] = assay: In vitro competitive receptor binding assay; assay type: cell-based; conditions: pre-incubation with Ac-KCCYSL 1 hour, then KCC-TGX 30 minutes
In short: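 LNCaP cells were plated at 2×10⁴ cells/well for 12 h and PBS-washed. They were pre-incubated 1 h at 37°C with the HER2-targeting peptide at the indicated concentrations, then exposed to test conjugate for 30 min. Cells were washed, freeze-thaw lysed, NaOH-hydrolysed 1 h to release parent drug, and extracted with ethyl acetate using an internal standard. Drug was quantified by LC-MS/MS and normalised to BCA protein. n=3.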

LNCaP cells [6] = assay: Immunostaining of LNCaP cells with biotinylated peptides; assay type: binding
In short: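 LNCaP cells were fixed in ice-cold acetone/methanol (1/1) for 10 min and blocked with 1% BSA for 1 h. Biotinylated peptide was applied for 1 h in TBST (0.1% Tween-20, 0.1 M Tris-Cl, pH 7.4). After washing, streptavidin-FITC was added for 20 min and nuclei were counterstained. Cells were imaged by fluorescence microscopy at 200x.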

Compound: Cc1cc(C(C)Nc2ccccc2)c2nc(N3CCOCC3)cc(=O)n2c1 (stereo not shown) [TGX-221]
- IC50 (LNCaP cells [1]): 1.07 µM
- IC50 (DU145 cells): > 100 µM
- inhibition effect on PI3Kβ over PI3Kα (PI3Kβ): about 1000 fold
- inhibition effect on PI3Kβ over PI3Kγ (PI3Kβ): about 1000 fold
- inhibition effect on PI3Kβ over PI3Kδ (PI3Kβ): ~20 fold

Compound: Cc1cc(C(C)N(CCO)c2ccccc2)c2nc(N3CCOCC3)cc(=O)n2c1 (stereo not shown) [TGX-D1]
- IC50 (LNCaP cells [1]): 2.67 µM
- IC50 (DU145 cells): > 100 µM
- inhibition of androgen-induced cell proliferation (LNCaP cells [2]): comparable effects
- inhibition of androgen-induced gene expression [3]: comparable effects
- cellular uptake in LNCaP cells (LNCaP cells [4]): low uptake

Compound: Ac-KCCYSL
- uptake by LNCaP cells after pre-incubation with the HER2-specific ligand (LNCaP cells [5]): significantly inhibited

Compound: DPRATPGSK
- fluorescence on LNCaP cells (streptavidin-FITC staining) (LNCaP cells [6]; control peptide, concentration increased to 100 μM (data not shown)): No significant fluorescence

Compound: KCCYSL
- binding on LNCaP cells (streptavidin-FITC staining) (LNCaP cells [6]; C-terminus biotinylated peptide, 10 μM): high-affinity binding
